Results of several laboratories.
Protocols differ between the studies behind these lines.
DRD4: D(4) dopamine receptor (DRD4, Homo sapiens, UniProt P21917)
PI4KA: Phosphatidylinositol 4-kinase alpha (PI4KA, Homo sapiens, UniProt P42356)
ABHD6: Monoacylglycerol lipase ABHD6 (ABHD6, Homo sapiens, UniProt Q9BV23)

SMILES | target | test | test system | conditions | inhibition
N#Cc1cc(Cn2c(N3CCCC3)nc3ccccc32)ccc1F | DRD4 | ligand displacement |  | 10 µM | -0.93%
Cn1cnc(Br)c1C1=CN(c2ncnc3[nH]cnc23)CCS1 | Mitogen-activated protein kinase kinase kinase 19 (MAP3K19, Homo sapiens, UniProt Q56UN5) | enzyme activity, inhibitor, radiometric |  | 2 µM | 92.8%
CCN1CCN(Cc2ccc(NC(=O)c3ccc(C)c(Oc4ccnc5[nH]ccc45)c3)cc2C(F)(F)F)CC1 | PI4KA | target engagement in cells, inhibitor, chemoproteomics | Huh-7 | 10 µM | -10.4%
O=C1N=C(N2CCCCN2)S/C1=C\c1ccc(F)cc1O | Neurotensin receptor type 1 (NTSR1, Homo sapiens, UniProt P30989) | ligand displacement, radioligand |  | 10 µM | < 10%
O=C(CSc1nc2nccnc2c(=O)n1CCc1ccccc1)Nc1nccs1 | PI4KA | enzyme activity, inhibitor |  | 10 µM | -5%
CCN(CC)c1ccc(C2Nc3ccc(C(=O)c4ccccc4)cc3NC3=C2C(=O)CC(C)(C)C3)cc1 (stereo not drawn) | DRD4 | ligand displacement, radioligand |  | 10 µM | 100%
CC/C(=N\NC(=O)NCc1cccc(O)c1)c1ccc(O)c(C)c1O | Mast/stem cell growth factor receptor Kit (KIT, Homo sapiens, UniProt P10721, D816Y) | enzyme activity, inhibitor |  | 0.1 µM | -0.1%
CC(C)CCn1c(SCC(=O)Nc2ccccc2C(F)(F)F)nc2nccnc2c1=O | PI4KA | enzyme activity, inhibitor |  | 10 µM | < 20%
O=C(Oc1nsnc1N1CCN(c2ccccc2)CC1)N1CCCCC1 | ABHD6 | enzyme activity, inhibitor, fluorescence |  | 1 µM, lysate | 40%
CC(C)C[C@H](NC(=O)[C@H](CC(C)C)NC(=O)CNC(=O)[C@H](C)NC(=O)[C@H](C)NC(=O)[C@H](CCCNC(=N)N)NC(=O)CNC(=O)CCCCNC(=O)[C@H](CCCCN)NC(=O)[C@H]1CCCN1C(=O)[C@H](CCCCN)NC(=O)[C@H](CCCCN)NC(=O)[C@H](CCCCN)NC(=O)[C@H](CCCCN)NC(=O)[C@H](Cc1ccc(O)cc1)NC(=O)[C@@H](N)Cc1c[nH]c2ccccc12)C(N)=O | Neuropeptides B/W receptor type 1 (NPBWR1, Homo sapiens, UniProt P48145) | calcium signal, antagonist |  | 10 µM | 95%
CS(=O)(=O)Nc1cccc(-c2csc(NC(=O)CSc3nc4nccnc4c(=O)n3CCc3ccccc3)n2)c1 | PI4KA | enzyme activity, inhibitor |  | 10 µM | 5%
CCCNc1nc2ccccc2n1Cc1ccc(Cl)cc1 | DRD4 | ligand displacement |  | 10 µM | 2.14%
COc1cc2c3c(c1OC)-c1cc4c(cc1CC3N(CC1CC1)CC2c1ccccc1)OCO4 (stereo not drawn) | 5-hydroxytryptamine receptor 5A (HTR5A, Homo sapiens, UniProt P47898) | ligand displacement, radioligand |  | 10 µM | -18.2%
O=C(Oc1nsnc1N1CCC(c2ccccc2)CC1)N1CCCCC1 | ABHD6 | enzyme activity, inhibitor, fluorescence |  | 1 µM, lysate | 41%
CN1CC(Oc2cnc(C#N)cc2-c2ccn3nc(NC(=O)C4CC4)cc3c2)C1 | Tribbles homolog 2 (TRIB2, Homo sapiens, UniProt Q92519) | enzyme activity, inhibitor |  | 1 µM | 9%
